Laboratory results taken from ChEMBL document CHEMBL5038587, “Synthesis of Methoxy-, Methylenedioxy-, Hydroxy-, and Halo-Substituted Benzophenanthridinone Derivatives as DNA Topoisomerase IB (TOP1) and Tyrosyl-DNA Phosphodiesterase 1 (TDP1) Inhibitors and Their Biological Activity for Drug-Resistant Cancer” (J Med Chem, 2021).
Activity calls are given as the source filed them. No cut-off for these calls is given here.

Key:
MCF7 [1] = assay: Synergistic cytotoxicity against human MCF7 cells at 50 nM after 96 hrs in presence of 12-(2-(Dimethylamino)ethyl)-1,2-dihydroxy-[1,3]dioxolo[4',5':4,5]benzo[1,2-c]phenanthridine-13(12H)-one by MTT assay; assay type: functional
[2] = target: T1, Tyrosyl-DNA phosphodiesterase 1 (Homo sapiens, UniProt Q9NUW8); assay: Induction of TDP1-DNA complex formation in human MCF7 cells at 10 uM by ICE assay; assay type: cell-based
Outline: (§1)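 Genomic DNA isolated with DNAzol and ethanol precipitation, then 2 µg slot-blotted onto nitrocellulose in 25 mM NaH2PO4 pH 6.5. Probed with rabbit anti-TDP1 (1:1000) overnight at 4 °C, then HRP secondary, with chemiluminescent read-out.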

MCF7 [3] = assay: Induction of DNA damage in human MCF7/TDP1 cells assessed as increase in gammaH2AX foci at 1 uM measured after 6 hrs by DAPI staining based immunofluorescence assay; assay type: functional
Outline: (§2)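 Fixed in 4% paraformaldehyde, permeabilized with 0.5% Triton X-100, blocked in 5% goat serum. Stained with γH2AX antibody overnight at 4 °C, then Alexa 488 secondary plus DAPI 2 µg/mL. Foci counted by confocal microscopy, at least three independent repeats.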

MCF7 [4] = assay: Induction of DNA damage in human MCF7/TDP1 cells assessed as increase in gammaH2AX foci measured after 6 hrs by DAPI staining based immunofluorescence assay; assay type: functional; outline: as §2
MCF7 [5] = assay: Cytotoxicity against human MCF-7/TDP1 cells assessed as cell growth inhibition after 72 hrs by MTT assay; assay type: functional
Outline: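 MCF-7/TDP1 is a TDP1-overexpressing line made by transfecting parental MCF-7, grown in RPMI 1640 or DMEM with 10% FBS at 37 °C, 5% CO2. DMSO-dissolved compounds tested at five doses from 0.01 to 100 µM, read by MTT. GI50 (mean ± SD, at least three repeats) fitted by nonlinear regression against control.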

MCF7 [6] = assay: Synergistic cytotoxicity against human MCF7/TDP1 cells at 100 nM after 96 hrs by MTT assay; assay type: functional
MCF7 [7] = assay: Synergistic cytotoxicity against human MCF7 cells at 50 nM after 96 hrs by MTT assay; assay type: functional
MCF7 [8] = assay: Synergistic cytotoxicity against human MCF7/TDP1 cells at 100 nM after 96 hrs in presence of 12-(2-(Dimethylamino)ethyl)-1,2-dihydroxy-[1,3]dioxolo[4',5':4,5]benzo[1,2-c]phenanthridine-13(12H)-one by MTT assay; assay type: functional
MCF7 [9] = assay: Induction of apoptosis in human MCF7 cells assessed as late apoptotic cells at 1 uM measured after 24 hrs by Annexin V-FITC/propidium iodide staining based flow cytometry (Rvb=0%); assay type: functional
Outline: (§3)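 MCF-7 cells (2×10^5 per dish) exposed to compound at 1, 2 or 4 µM for 24 h. Cells resuspended in binding buffer and stained with Annexin V-FITC plus propidium iodide for 15 min at 25 °C in the dark. Viable, early apoptotic, late apoptotic and necrotic fractions quantified by flow cytometry.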

[10] = target: T1, Tyrosyl-DNA phosphodiesterase 1; assay: Induction of TDP1-DNA complex formation in human MCF7 cells at 10 to 100 uM in presence of TPT by ICE assay; assay type: cell-based; conditions: dose 10-100 µM; outline: as §1
MCF7 [11] = assay: Induction of apoptosis in human MCF7 cells assessed as early apoptotic cells at 4 uM measured after 24 hrs by Annexin V-FITC/propidium iodide staining based flow cytometry(Rvb=0.12%); assay type: functional; outline: as §3
[12] = target: T1, Tyrosyl-DNA phosphodiesterase 1; assay: Induction of TDP1-DNA complex formation in human MCF7/TDP1 cells at 10 uM by ICE assay; assay type: cell-based; outline: as §1
MCF7 [13] = assay: Induction of apoptosis in human MCF7 cells assessed as viable cells at 4 uM measured after 24 hrs by Annexin V-FITC/propidium iodide staining based flow cytometry (Rvb=99.05%); assay type: functional; conditions: read-out: Activity; outline: as §3
MCF7 [14] = assay: Induction of DNA damage in human MCF7/TDP1 cells assessed as decrease in TPT-induced gammaH2AX foci at 1 uM measured after 6 hrs by DAPI staining based immunofluorescence assay; assay type: functional; parameters: scale not given: the % may be the effect or the level left; outline: as §2
DU-145 = assay: Cytotoxicity against human DU145 cells assessed as cell growth inhibition after 72 hrs by MTT assay; assay type: functional
Outline: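 Compounds predissolved in DMSO, tested in a five-dose series from 0.01 to 100 µM for 72 h, then read by MTT. Percent viability inhibition is taken against control, and GI50 is fitted by nonlinear regression.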

MCF7 [15] = assay: Induction of DNA damage in human MCF7/TDP1 cells assessed as decrease in TPT-induced gammaH2AX foci at 2 uM measured after 6 hrs by DAPI staining based immunofluorescence assay; assay type: functional; parameters: scale not given: the % may be the effect or the level left; outline: as §2
MCF7 [16] = assay: Induction of DNA damage in human MCF7 cells assessed as decrease in TPT-induced gammaH2AX foci at 1 uM measured after 6 hrs by DAPI staining based immunofluorescence assay; assay type: functional; parameters: scale not given: the % may be the effect or the level left; outline: as §2
MCF7 [17] = assay: Induction of apoptosis in human MCF7 cells assessed as viable cells at 1 uM measured after 24 hrs by Annexin V-FITC/propidium iodide staining based flow cytometry (Rvb=99.05%); assay type: functional; conditions: read-out: Activity; outline: as §3
MCF7 [18] = assay: Induction of apoptosis in human MCF7 cells assessed as viable cells at 2 uM measured after 24 hrs by Annexin V-FITC/propidium iodide staining based flow cytometry (Rvb=99.05%); assay type: functional; conditions: read-out: Activity; outline: as §3
MCF7 [19] = assay: Induction of DNA damage in human MCF7 cells assessed as decrease in TPT-induced gammaH2AX foci at 2 uM measured after 6 hrs by DAPI staining based immunofluorescence assay; assay type: functional; parameters: scale not given: the % may be the effect or the level left; outline: as §2
MCF7 [20] = assay: Induction of apoptosis in human MCF7 cells assessed as late apoptotic cells at 2 uM measured after 24 hrs by Annexin V-FITC/propidium iodide staining based flow cytometry (Rvb=0%); assay type: functional; outline: as §3
MCF7 [21] = assay: Synergistic cytotoxicity against human MCF7 cells assessed as combination index measured after 96 hrs in presence of TPT by MTT assay; assay type: functional
MCF7 [22] = assay: Induction of apoptosis in human MCF7 cells assessed as necrotic cells at 1 uM measured after 24 hrs by Annexin V-FITC/propidium iodide staining based flow cytometry (Rvb=0.83%); assay type: functional; outline: as §3
MCF7 [23] = assay: Induction of apoptosis in human MCF7 cells assessed as necrotic cells at 2 uM measured after 24 hrs by Annexin V-FITC/propidium iodide staining based flow cytometry; assay type: functional; outline: as §3
MCF7 [24] = assay: Synergistic cytotoxicity against human MCF7/TDP1 cells assessed as combination index measured after 96 hrs in presence of TPT by MTT assay; assay type: functional
[25] = target: T2, DNA topoisomerase 1 (Homo sapiens) (UniProt P11387); assay: Inhibition of recombinant TOP1 (unknown origin) at 1 uM using 3'-[32P]-labeled 117 bp DNA oligonucleotides as substrate incubated for 20 mins by PAGE analysis relative to CPT
T2 sequence (whole entry): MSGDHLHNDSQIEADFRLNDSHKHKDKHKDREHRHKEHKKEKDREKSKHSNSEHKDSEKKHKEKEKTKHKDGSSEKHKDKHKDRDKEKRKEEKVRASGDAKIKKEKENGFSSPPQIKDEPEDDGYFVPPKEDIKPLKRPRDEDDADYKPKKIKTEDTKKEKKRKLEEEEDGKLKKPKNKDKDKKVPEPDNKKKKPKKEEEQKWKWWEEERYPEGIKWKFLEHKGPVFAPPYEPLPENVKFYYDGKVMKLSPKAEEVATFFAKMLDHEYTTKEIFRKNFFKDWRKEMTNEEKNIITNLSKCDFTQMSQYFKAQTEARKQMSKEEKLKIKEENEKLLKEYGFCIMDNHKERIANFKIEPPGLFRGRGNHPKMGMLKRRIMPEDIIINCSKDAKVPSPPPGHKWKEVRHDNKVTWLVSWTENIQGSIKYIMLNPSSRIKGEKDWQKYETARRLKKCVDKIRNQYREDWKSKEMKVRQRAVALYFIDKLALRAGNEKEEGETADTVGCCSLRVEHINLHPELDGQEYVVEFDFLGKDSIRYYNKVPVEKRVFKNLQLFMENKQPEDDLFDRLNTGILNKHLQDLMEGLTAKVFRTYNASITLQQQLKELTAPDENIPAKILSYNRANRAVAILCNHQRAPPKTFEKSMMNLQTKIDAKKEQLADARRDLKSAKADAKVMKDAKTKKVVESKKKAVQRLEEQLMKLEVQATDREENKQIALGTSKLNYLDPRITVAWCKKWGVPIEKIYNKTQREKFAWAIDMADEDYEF
Outline: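 3'-[32P]-labeled 117 bp oligonucleotide (~2 nM) with recombinant TOP1 and compound, 25 °C, 20 min. Buffer: 10 mM Tris-HCl pH 7.5, 50 mM KCl, 5 mM MgCl2, 0.1 mM EDTA, BSA. Stopped with 0.5% SDS and run on 20% denaturing PAGE with phosphorimaging.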

MCF7 [26] = assay: Induction of apoptosis in human MCF7 cells assessed as early apoptotic cells at 2 uM measured after 24 hrs by Annexin V-FITC/propidium iodide staining based flow cytometry (Rvb=0.12%); assay type: functional; outline: as §3
MCF7/TDP1 = assay: Induction of DNA damage in human MCF7/TDP1 cells assessed as decrease in gammaH2AX foci at 2 uM measured after 6 hrs by DAPI staining based immunofluorescence assay; parameters: scale not given: the % may be the effect or the level left
MCF7 [27] = assay: Induction of apoptosis in human MCF7 cells assessed as late apoptotic cells at 4 uM measured after 24 hrs by Annexin V-FITC/propidium iodide staining based flow cytometry (Rvb=0%); assay type: functional; outline: as §3
MCF7 [28] = assay: Induction of apoptosis in human MCF7 cells assessed as necrotic cells at 4 uM measured after 24 hrs by Annexin V-FITC/propidium iodide staining based flow cytometry (Rvb=0.83%); assay type: functional; outline: as §3
[29] = target: T1, Tyrosyl-DNA phosphodiesterase 1; assay: Induction of TDP1-DNA complex formation in human […] cells at 10 to 100 uM in presence of TPT by ICE assay; assay type: cell-based; conditions: dose 10-100 µM; outline: as §1
[30] = target: T1, Tyrosyl-DNA phosphodiesterase 1; assay: Induction of TDP1-DNA complex formation in human MCF7 cells at 100 uM by ICE assay; assay type: cell-based; outline: as §1
MCF7 [31] = assay: Induction of apoptosis in human MCF7 cells assessed as early apoptotic cells at 1 uM measured after 24 hrs by Annexin V-FITC/propidium iodide staining based flow cytometry (Rvb=0.12%); assay type: functional; outline: as §3

T1 sequence (Q9NUW8 whole entry): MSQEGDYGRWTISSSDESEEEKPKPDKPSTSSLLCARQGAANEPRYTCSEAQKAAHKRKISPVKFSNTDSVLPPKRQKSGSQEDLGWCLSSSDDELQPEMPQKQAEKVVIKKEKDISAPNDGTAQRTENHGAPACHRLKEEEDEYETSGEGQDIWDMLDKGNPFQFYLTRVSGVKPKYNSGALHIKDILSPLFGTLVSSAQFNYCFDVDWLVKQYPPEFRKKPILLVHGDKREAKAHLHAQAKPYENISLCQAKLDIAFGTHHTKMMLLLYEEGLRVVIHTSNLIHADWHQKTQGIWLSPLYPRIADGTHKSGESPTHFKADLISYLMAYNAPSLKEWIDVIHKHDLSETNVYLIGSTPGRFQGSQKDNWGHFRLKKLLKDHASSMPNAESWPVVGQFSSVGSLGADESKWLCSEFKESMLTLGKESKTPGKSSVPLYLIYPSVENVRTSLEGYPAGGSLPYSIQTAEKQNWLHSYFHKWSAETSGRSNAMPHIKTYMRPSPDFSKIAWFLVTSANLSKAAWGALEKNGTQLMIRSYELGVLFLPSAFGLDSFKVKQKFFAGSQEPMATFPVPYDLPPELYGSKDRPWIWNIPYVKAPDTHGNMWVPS

With `CC[C@@]1(O)C(=O)OCc2c1cc1n(c2=O)Cc2cc3c(CN(C)C)c(O)ccc3nc2-1` [TOPOTECAN] the Activity (MCF7 [1]) was 87%, the Activity [2] was “inactive” and the Activity (MCF7 [3]) was 34%. For the same compound, the Activity (MCF7 [4]) was 34%, the GI50 (MCF7 [5]) was 2.59 µM and the Activity (MCF7 [6]) was 19%. The Activity (MCF7 [7]) was 23% and the Activity (MCF7 [8]) was 86%.

`CN(C)CCn1c(=O)c2c(O)c(O)ccc2c2ccc3cc4c(cc3c21)OCO4` was tested, and the Activity (MCF7 [9]) was 0.73%, the Activity [10] was “Active” and the Activity (MCF7 [11]) was 26.53%. For the same compound, the Activity [12] was “Active”, the viability at 4 µM (MCF7 [13]) was 15.7% and the Activity (MCF7 [14]) was 14%. For the same compound, the GI50 (DU-145) was 0.8 µM, the Activity (MCF7 [15]) was 18% and the Activity (MCF7 [16]) was 14%. The viability at 1 µM (MCF7 [17]) was 70.1%, the viability at 2 µM (MCF7 [18]) was 39.7% and the Activity (MCF7 [19]) was 18%. The Activity [2] was “inactive”, the Activity (MCF7 [3]) was 22% and the Activity (MCF7 [20]) was 24.3%. The CI (MCF7 [21]) was <0.3, the Activity (MCF7 [22]) was 0.16% and the GI50 (MCF7 [5]) was 3.98 µM. For the same compound, the Activity (MCF7 [23]) was 14.71%, the CI (MCF7 [24]) was <0.3 and the inhibition [25] was 75%. For the same compound, the Activity (MCF7 [26]) was 21.31%, the Activity (MCF7/TDP1) was 28% and the Activity (MCF7 [27]) was 48.46%. For the same compound, the Activity (MCF7 [28]) was 9.31%, the Activity [29] was “Active” and the Activity [30] was “Active”. The Activity (MCF7 [31]) was 28.99%.
